# PPC-1+TRAIL kill: compounds killing PPC-1 cancer cells with TRAIL present, primary screen, TRAIL potentiator project, ATPLite luminescence, uHTS; PPC-1 cells + TRAIL, ATPLite viability luminescence; cell killing (% activity), % at 4 µM or 5 µM; 220,000 tested, 0.41% active; AID 1443, 2008;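 active = cell killing above 50% in the first pass at 4 µM, then a duplicate retest at 5 µM averaging 50% or more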
# TAG inh: inhibitors of triacylglycerol accumulation, primary screen, cell-based, uHTS, fluorescence, H9c2; H9c2 cells, Nile Red lipid (TAG) fluorescence; cells loaded with 200 µM oleic acid; AID 651582, 2012; 230,000 tested, 0.66% active; inhibition, % at 12.5 µM;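 active = pattern-corrected inhibition of lipid staining of at least 50% with the nuclear-stain viability signal not falling by more than 50%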
# Hep lipid drop: inhibitors of hepatocyte lipid droplet formation, primary screen, imaging, high-throughput imaging, BODIPY stain. inhibition, % at 6.5 µM. AID 1656, 2009. AML12 mouse hepatocytes, oleate lipid droplets. 240,000 tested, 0.4% active;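 active = lipid droplet intensity inhibited by at least 50%, with more than 500 cells counted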
#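 Assay system: AML12 mouse liver cells | Compound: 6.5 µM single-point dosing | Schedule: Overnight exposure | Technique: Fluorescence imaging, 20x objective, two fields per well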
# Platelet DG rel: inhibitors of platelet dense granule secretion, primary screen, cell-based, MLPCN, human platelets; human platelet-rich plasma, SFLLRN dense granule ATP release, luminescence; inhibition, %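 (compounds screened at 7.5 µM in platelet-rich plasma)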; 300,000 tested, 0.22% active; AID 1663, 2009;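 active = mean replicate score, as percent of positive control, at or above 50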
# STAT3 blocker: IL-6 driven STAT3 reporter inhibitors, primary screen, U3A cells, luciferase, luminescence, MLSCN library; 190,000 tested, 0.89% active; inhibition, % at 5.5 µM; IL-6 STAT3-luciferase reporter; host cell line lacks STAT1;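 active = inhibition above the mean inhibition across all screened compounds plus 3 SD, cut at about 44% in these data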
# STAT1 inh: STAT1 signaling inhibitors, primary screen, cell-based, HTS, luciferase reporter. NIH 3T3 STAT1-luciferase reporter, IFN-gamma, luminescence. inhibition, % at 5.5 µM. 200,000 tested, 0.35% active. AID 920, 2007;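 active = inhibition above a set limit, the mean inhibition across all tested compounds plus 3 SD, cut at about 34% in these data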
# TAG conf: triacylglycerol accumulation inhibitors, retest, confirmation, cell-based, single concentration, Nile Red fluorescence, H9c2 | shares compounds with TAG inh | H9c2 lipid accumulation; cells loaded with 200 µM oleic acid | inhibition, % at 12.5 µM | 990 tested, 71% active | AID 651629, 2012;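 active = mean inhibition across replicates of 40% or more; inactive = mean inhibition below 40%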
# Hits are given with their value; 0 = inactive; - = no result given; ! = not confirmed by another sample. A selection: hits, their analogues and other compounds. The true share with any hit is near 1.5%.
SMILES,PPC-1+TRAIL kill,TAG inh,Hep lipid drop,Platelet DG rel,STAT3 blocker,STAT1 inh,TAG conf
Cc1nn2c(N3CCCC3)cc(C(C)C)nc2c1-c1ccccc1,0,72.2,-,0,0,0,59.0
COC(=O)Nc1nc(C)c(C(=O)c2ccccc2)s1,0,-,0,0,0,0,-
Cc1ccccc1NS(=O)(=O)c1ccc(N2CCCC2=O)cc1,0,57.9,-,0,0,0,0
O=C(OCc1ccc(Br)cc1)c1cc([N+](=O)[O-])ccc1N1CCOCC1,-,52.0,-,-,-,-,61.2
COc1ccc2[nH]c3c(c2c1)CCN1C(=O)C(CC(=O)NCC24CC5CC(CC(C5)C2)C4)C[C@H](C(=O)N2CCOCC2)[C@@]31CCC1CCCC1 (stereo partly specified),-,71.9,-,-,-,-,72.9
c1ccc(Nc2nc(-c3ccccn3)cs2)cc1,0,0,0,0,0,0,-
Cc1nn(-c2ccc([N+](=O)[O-])cc2)c2c1C(c1ccc(OC(F)F)cc1)N1C(=N2)C(=O)Nc2ccccc21 (stereo unspecified),0,65.5,0,0,0,0,69.3
Cc1c(C(=O)N2CCc3ccccc3C2)sc2nc(-c3ccccc3)cn12,0,-,0,0,0,0,-
NC(CSC(c1ccccc1)(c1ccccc1)c1ccc2c(c1)OCO2)C(=O)O (stereo unspecified),-,0,-,-,-,-,-
COc1ccc(OC)c(C2CC(c3ccccc3)=NN2C(=S)Nc2ccccc2)c1 (stereo unspecified),0,52,0,0,-,-,50
COc1ccc2cc3cc(C(=O)NCC4COc5ccccc5O4)oc3nc2c1 (stereo unspecified),0,57,-,0,0,0,0
Cc1[nH]c(=O)[nH]c(=O)c1/C=N/NC(=O)CCCCCNC(=O)OC(C)(C)C,0,0,0,0,-,-,-
COc1ccccc1Nc1nc(N)nc(CCl)n1,0,0,0,0,-,-,-
COCCNC(=O)C1(C)CCCN(Cc2ccc3ccccc3c2Br)C1 (stereo unspecified),-,0,-,-,-,-,-
CNC(=O)c1nn(C)c(=O)[nH]c1=O,-,0,-,-,-,-,-
N#CCC(=O)N/N=C/c1cn(Cc2ccc(Cl)c(Cl)c2)c2ccccc12,0,73.3,0,0,-,-,58.5
Nc1c(C(=O)Nc2ccccc2)c2nc3ccccc3nc2n1-c1ccc(O)cc1,0,64.4,0,0,-,-,64.6
COc1cccc(C2c3c(C)nn(-c4ccc([N+](=O)[O-])cc4)c3N=C3C(=O)Nc4ccccc4N32)c1 (stereo unspecified),0,75.8,0,0,0,0,80.7
CCc1nc2ccc(C(=O)NCc3cccs3)cn2c1N(C)Cc1nccs1,-,0,-,-,-,-,-
C=CC[C@@H](CC(=O)N(CCO)Cc1ccccc1)C(=O)N[C@H](COC(=O)[C@@H](CC=C)CC(=O)OC(C)(C)C)Cc1ccccc1,-,50,-,-,-,-,70
COc1cccc(C(=O)Nc2ccc(-c3nc4ccccc4o3)c(O)c2)c1,0,-,0,0,0,0,-
Cc1ccnc(N2CCC(C(=O)Nc3ccc(Oc4ccccc4)cc3)CC2)n1,0,52.4,-,0,0,0,0
O=[N+]([O-])c1ccc(-c2nc(Cl)c3c(n2)CCCC3)o1,-,0,-,-,-,-,-
NS(=O)(=O)c1cccc(NC(=O)COC(=O)/C=C/c2nc3ccccc3s2)c1,-,0,-,-,-,-,-
COc1ccccc1NS(=O)(=O)c1cc(NC(=O)/C=C/c2cccs2)ccc1N1CCOCC1,0,54.4,0,0,0,0,0
SMILES,PPC-1+TRAIL kill,TAG inh,Hep lipid drop,Platelet DG rel,STAT3 blocker,STAT1 inh,TAG conf
COc1ccccc1OCC(=O)NCC1CCCN(C(=O)c2cccc(C)c2)C1 (stereo unspecified),-,0,-,-,-,-,-
COCCCNc1ccn2nc(-c3ccc(Cl)cc3)cc2n1,-,0,-,-,-,-,-
C=CCC[C@@H](Cc1ccc(F)cc1)C(=O)OC[C@@H](NC(=O)[C@@H](CC=C)CC(=O)N[C@H](CO)Cc1ccccc1)C(C)(C)C,-,62,-,-,-,-,66
CNc1cc(-c2ccc(O)cc2C)ncn1,-,0,-,-,-,-,-
Nc1ccccc1C#Cc1ccccc1,0,52.6,-,0,0,0,53.6
C[C@H]1CN([C@@H](C)CO)C(=O)c2cc(Br)cnc2O[C@@H]1CN(C)C(=O)Nc1ccc(C(F)(F)F)cc1,-,0,-,-,-,-,-
O=C(C[C@H]1C[C@H](C(=O)N2CCOCC2)[C@@]2(CCC3CCCC3)c3[nH]c4ccc(Cl)cc4c3CCN2C1=O)NCC12CC3CC(CC(C3)C1)C2,-,69.1,-,-,-,-,63.2
O=C(Nc1ccc(Cl)c(S(=O)(=O)N2CCOCC2)c1)c1cn2ccccc2n1,0,0,0,0,0,0,-
Cc1ccccc1NC(=O)CN1C(=O)NC2(CCc3ccccc32)C1=O (stereo unspecified),-,0,-,-,-,-,-
Cc1ccc(C2c3c(C)nn(-c4ccc([N+](=O)[O-])cc4)c3N=C3C(=O)Nc4ccccc4N32)cc1 (stereo unspecified),0,-,0,0,0,0,-
COc1cc(Cn2c(-c3nonc3N)nc3ccccc32)ccc1C,0,66.0,0,0,0,0,62.3
CCOC(=O)c1cc(CC)sc1NC(=O)c1ccc(N2CCOCC2)c([N+](=O)[O-])c1,0,-,-,0,0,0,-
Oc1ccc(C[C@H]2CNC(=S)N2CC2CCCN2C[C@H](Cc2ccc(O)cc2)N2C[C@H](Cc3ccc(O)cc3)N(CC3CCCCC3)C2=S)cc1 (stereo partly specified),-,75.4,-,-,-,-,72.8
CCOC(=O)c1cc(CC)sc1NC(=O)c1cc(OC)c(OC)c(OC)c1,0,65.6,0,0,0,0,0
C=CCN1C(=O)/C(=C2\SC(N3CCOCC3)=NC2=O)c2cc(Br)ccc21,0,58,0,0,0,0,50
CCN1CCN(Cc2ccc(NC(=O)c3cc(NC(=O)c4ccc5n[nH]nc5c4)cc(OC)c3)cc2C(F)(F)F)CC1,0,0,0,0,-,-,-
CC(=O)Nc1ccc(S(=O)(=O)Nc2ccc(Cc3ccncc3)cc2)cc1,-,-,0,0,-,-,-
Cc1nccn1CC(=O)c1ccccc1,-,0,-,-,-,-,-
CCN1CCN(Cc2ccc(NC(=O)c3cc(NC(=O)c4cc5cccc(OC)c5o4)cc(OC)c3)cc2C(F)(F)F)CC1,0,60!,0,0,-,-,68
CCCCCOc1ccc(/C=C/c2c([N+](=O)[O-])c(=O)n(C)c(=O)n2C)cc1,-,-,0,0,-,-,-
CN(C)CCCNC(=O)CC1C[C@H](C(=O)N2CCCCC2)[C@@]2(CCc3ccccc3)c3[nH]c4ccccc4c3CCN2C1=O (stereo partly specified),-,53.1,-,-,-,-,48.1
Cc1ccccc1NS(=O)(=O)c1cc2c3c(c1)CC(=O)N3CCC2,-,-,0,0,-,-,-

# High-throughput results (PubChem)
